The test system of data set [1] is Mus musculus. Description: In vivo induction of osteogenesis in Balb/c mouse assessed as increase in Runx2 mRNA level in calvaria at 1 mg/kg/day, sc over calvarial surface for 5 consecutive days by RT-PCR method relative to control. The class given is functional. The method in brief: (§1)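 Three-week-old Balb/c mice (3 per group) injected subcutaneously over the calvarial surface daily for 5 consecutive days at 0.1, 0.5, 1 and 5 mg/kg/day. Calvaria fixed in 4% formaldehyde, paraffin-embedded, H&E-stained; tetracycline and calcein (20 mg/kg each, ip) given for MAR/BFR histomorphometry; calvarial mRNA by RT-PCR. Mean ± SE, three independent experiments, versus untreated.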

Data set [2] is described as follows: Induction of osteoblast differentiation in mouse calvarial cells assessed as compound concentration required for maximum increase in ALP activity using PNPP as substrate after 48 hrs. The class given is functional, Calvarial cell.
Data set [3] is described as follows: Induction of osteoblast differentiation in mouse calvarial cells assessed as increase in ALP activity using PNPP as substrate after 48 hrs. The class given is functional, cell-based. Particulars: Calvarial cell.
The nature of data set [4]: Induction of osteoblast differentiation in mouse calvarial cells assessed as increase in BMP2 mRNA expression at 1 pM after 24 hrs by qRT-PCR method relative to control. The class given is functional, Calvarial cell. An outline of the steps:
(§2)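 Mouse calvarial osteoblasts exposed to 1 pM for 24 h; BMP2, RunX2 and COL1 mRNA by quantitative PCR with GAPDH as internal control. Mean ± SE of three independent experiments versus untreated cells.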
For orientation: Quantitative PCR measures a nucleic acid by following its amplification.

Data set [5] in a line: Induction of osteoblast differentiation in mouse calvarial cells assessed as increase in RunX2 mRNA expression at 1 pM after 24 hrs by qRT-PCR method relative to control. Format: functional, Calvarial cell. The method in brief: as §2
Data set [6] deals with Mus musculus. Description: In vivo induction of osteogenesis in Balb/c mouse assessed as bone formation at 0.5 to 1 mg/kg/day, sc over calvarial surface for 5 consecutive days by hematoxylin and eosin staining based fluorescence microscopic method. The class given is functional, organism-based. An outline of the steps: as §1
The test system of data set [7] is Mus musculus. Kind of data set: In vivo induction of osteogenesis in Balb/c mouse assessed as bone formation at 5 mg/kg/day, sc over calvarial surface for 5 consecutive days by hematoxylin and eosin staining based fluorescence microscopic method. The class given is functional, organism-based. The method in brief:
as §1

Data set [8] concerns Mus musculus. Kind of data set: In vivo induction of osteogenesis in Balb/c mouse assessed as increase in bone formation rate in calvaria at 0.1 to 1 mg/kg/day, sc over calvarial surface for 5 consecutive days by fluorochromes tetracycline and calcein labeling based histomorphometric analysis. The class given is functional, organism-based. The method in brief:
as §1

The test system of data set [9] is Mus musculus. Description: Anti-osteoporotic activity in ovariectomized postmenopausal Balb/c mouse model assessed as improvement in micro-artchitectural parameter in tibia by measuring structural model index at 1 mg/kg, po qd via gavage for 6 weeks by micro CT-scan analysis (reference value: 2.32 +/- 0.08). The class given is functional. An outline of the steps:
(§3)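 Female Balb/c mice, 8 weeks old, ovariectomized, 6 weeks osteopenia development, then 1.0 mg/kg/day or gum acacia vehicle by oral gavage once daily for 6 weeks (sham, OVx and treated groups). Bones collected after sacrifice for micro-CT of trabecular microarchitecture (BV/TV, Tb.N, Tb.Th, Tb.Sp, SMI) and biomechanical testing of femur and vertebrae (energy, stiffness); mean ± SE versus OVx.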

Data set [10] deals with Mus musculus. Kind of data set: Anti-osteoporotic activity in ovariectomized postmenopausal Balb/c mouse model assessed as micro-artchitectural parameter in vertebrae by measuring bone volume fraction at 1 mg/kg, po qd via gavage for 6 weeks by micro CT-scan analysis (reference value: 13.92 +/-1.66%). The class given is functional. The method in brief:
as §3

For data set [11], the system named is Mus musculus. Description: Anti-osteoporotic activity in ovariectomized postmenopausal Balb/c mouse model assessed as improvement in micro-artchitectural parameter in vertebrae by measuring structural model index at 1 mg/kg, po qd via gavage for 6 weeks by micro CT-scan analysis (reference value: 1.78 +/- 0.08). Format: functional. The method in brief:
as §3

The subject of data set [12] is Mus musculus. Kind of data set: Anti-osteoporotic activity in ovariectomized postmenopausal Balb/c mouse model assessed as vertebrae compressive strength by measuring stiffness at 1 mg/kg, po qd via gavage for 6 weeks by micro CT-scan analysis (reference value: 345.7 +/- 5.08 N/mm). Format: functional. The method in brief: as §3
The subject of data set [13] is Mus musculus. Description: Estrogenic effect in uterine of ovariectomized postmenopausal Balb/c mouse model assessed as luminal area at 1 mg/kg, po qd via gavage for 6 weeks (reference value: 57.5 +/- 1.19 um2). The class given is ADME, organism-based. The settings on record: in vivo, 1008 h.
The subject of data set [14] is Mus musculus. Description: Anti-osteoporotic activity in ovariectomized postmenopausal Balb/c mouse model assessed as increase in Osx gene expression in femur bone at 1 mg/kg, po qd via gavage for 6 weeks by RT-PCR method. The class given is functional, organism-based. An outline of the steps:
(§4)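 Eight-week-old female Balb/c mice, ovariectomized and left 6 weeks for osteopenia to develop; groups sham+vehicle, OVx+vehicle, OVx+1.0 mg/kg/day, dosed once daily by oral gavage for 6 weeks in gum acacia/distilled water vehicle. Mice kept at 21°C, 12 h light/dark, chow and water ad libitum. Femoral bone mRNA or serum measured after sacrifice; mean ± SE versus OVx group.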

Data set [15] relates to Mus musculus. Description: Anti-osteoporotic activity in ovariectomized postmenopausal Balb/c mouse model assessed as increase in OCN gene expression in femur bone at 1 mg/kg, po qd via gavage for 6 weeks by RT-PCR method. Format: functional, organism-based. An outline of the steps: as §4
Data set [16] has as its system Mus musculus. Kind of data set: Anti-osteoporotic activity in ovariectomized postmenopausal Balb/c mouse model assessed as decrease in RANK mRNA expression at 1 mg/kg, po qd via gavage for 6 weeks by RT-PCR method. Format: functional, organism-based. The method in brief:
as §4

The test system of data set [17] is Mus musculus. Kind of data set: Anti-osteoporotic activity in ovariectomized postmenopausal Balb/c mouse model assessed as decrease in RANKL mRNA expression at 1 mg/kg, po qd via gavage for 6 weeks by RT-PCR method. Format: functional, organism-based. An outline of the steps:
as §4

In data set [18] the test system is Mus musculus. Description: Anti-osteoporotic activity in ovariectomized postmenopausal Balb/c mouse model assessed as decrease in TRAP mRNA expression at 1 mg/kg, po qd via gavage for 6 weeks by RT-PCR method. The class given is functional, organism-based. The method in brief:
as §4

Data set [19] concerns Mus musculus. Description: Decrease in osteocalcin level in serum of ovariectomized postmenopausal Balb/c mouse model at 1 mg/kg, po qd via gavage for 6 weeks by ELISA. Format: functional, organism-based. An outline of the steps:
as §4
For orientation: ELISA stands for enzyme-linked immunosorbent assay.

For data set [20], the system named is Mus musculus. Description: Osteogenic activity in Balb/c mouse drill-hole fracture model assessed as increase in Sox9 mRNA level at 1 mg/kg, po qd via gavage for 21 days by RT-PCR method.
The test system of data set [21] is Mus musculus. Kind of data set: Osteogenic activity in Balb/c mouse drill-hole fracture model assessed as increase in BMP4 mRNA level at 1 mg/kg, po qd via gavage for 21 days by RT-PCR method.
For data set [22], the system named is Mus musculus. Kind of data set: Osteogenic activity in Balb/c mouse drill-hole fracture model assessed as increase in COL1 mRNA level at 1 mg/kg, po qd via gavage for 21 days by RT-PCR method relative to control.
Data set [23] deals with Mus musculus. Description: Osteogenic activity in Balb/c mouse drill-hole fracture model assessed as bone volume fraction at 1 mg/kg, po qd via gavage for 21 days by micro-CT method (reference value: 32.924 +/- 3.806%).
Data set [24] has as its system Mus musculus. Kind of data set: Osteogenic activity in Balb/c mouse drill-hole fracture model assessed as trabecular number at 1 mg/kg, po qd via gavage for 21 days by micro-CT method (reference value: 2.194 +/- 0.265 /millimeter).

pEC50: −log10 of the molar value. The source made the active and inactive calls. The rule behind the calls is not given here.

One may read the pEC50 as −log10 of the EC50, conventionally taken in molar units. For `COc1cc2oc(=O)cc(-c3ccccc3)c2cc1OCCCCCN1CCN(C)CC1`, the “fold change (FC)” value with Mus musculus [1] turned out to be 4; in data set [4], 2; in data set [5], 2; in the data set on Mus musculus [22] it was 6. Moreover, the “Concentration giving maximal ALP increase” value in [2] is recorded as 1 pM. Further, the pEC50 in data set [3] was 5.64. For the same molecule, the outcome with Mus musculus [6], with Mus musculus [8], in the data set with Mus musculus [14], in the data set on Mus musculus [15], with Mus musculus [16] and in the data set with Mus musculus [17] was Active. The result with Mus musculus [18], with Mus musculus [19], with Mus musculus [20] and in the data set with Mus musculus [21] was Active. The result in the data set on Mus musculus [7] was inactive. Moreover, the Activity_index worked out at 1.84 with Mus musculus [9] and 1.07 in the data set with Mus musculus [11]. Besides, the Activity with Mus musculus [10] is given as 23.43%; in the data set on Mus musculus [12], 381.35 N/mm; in the data set on Mus musculus [13], 75.75 um2; with Mus musculus [23], 44.359%; in the data set on Mus musculus [24], 3.442 /millimeter.
